Measured values taken from publication PMC6959550 (Journal of medicinal chemistry, 2017).

How the values were obtained:
TRPV1 [1] = molecular target: T1, TRPV1 (Homo sapiens, UniProt Q8NER1); experiment: Activity type at TRPV1
TRPV1 [2] = molecular target: T1, TRPV1; experiment: Predicted improvement of specific to nonspecific binding from Kd/Ki and Log P; conditions: from Log P values
TRPV1 [3] = molecular target: T1, TRPV1; format: binding; conditions: human versus rat TRPV1
TRPV1 [4] = molecular target: T1, TRPV1; experiment: Time course of binding of 13 to human TRPV1 and its release
How it was run: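 Membranes (~20 μg protein) from CHO cells expressing human TRPV1 were incubated with the tritiated test ligand in DPBS with 0.25 mg/mL BSA at 37 °C for varied times. Alternatively, after 60 min, 50 nM unlabeled reference vanilloid was added for varied times at 37 °C or at 0 °C after chilling. Workup: α1-acid glycoprotein (2 mg/mL stock), 10 min at 0 °C, pelleting, scintillation counting. Values relative to controls; triplicate means.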

TRPV1 [5] = molecular target: T1, TRPV1; format: binding; conditions: treated versus control

T1 sequence (Q8NER1 whole entry): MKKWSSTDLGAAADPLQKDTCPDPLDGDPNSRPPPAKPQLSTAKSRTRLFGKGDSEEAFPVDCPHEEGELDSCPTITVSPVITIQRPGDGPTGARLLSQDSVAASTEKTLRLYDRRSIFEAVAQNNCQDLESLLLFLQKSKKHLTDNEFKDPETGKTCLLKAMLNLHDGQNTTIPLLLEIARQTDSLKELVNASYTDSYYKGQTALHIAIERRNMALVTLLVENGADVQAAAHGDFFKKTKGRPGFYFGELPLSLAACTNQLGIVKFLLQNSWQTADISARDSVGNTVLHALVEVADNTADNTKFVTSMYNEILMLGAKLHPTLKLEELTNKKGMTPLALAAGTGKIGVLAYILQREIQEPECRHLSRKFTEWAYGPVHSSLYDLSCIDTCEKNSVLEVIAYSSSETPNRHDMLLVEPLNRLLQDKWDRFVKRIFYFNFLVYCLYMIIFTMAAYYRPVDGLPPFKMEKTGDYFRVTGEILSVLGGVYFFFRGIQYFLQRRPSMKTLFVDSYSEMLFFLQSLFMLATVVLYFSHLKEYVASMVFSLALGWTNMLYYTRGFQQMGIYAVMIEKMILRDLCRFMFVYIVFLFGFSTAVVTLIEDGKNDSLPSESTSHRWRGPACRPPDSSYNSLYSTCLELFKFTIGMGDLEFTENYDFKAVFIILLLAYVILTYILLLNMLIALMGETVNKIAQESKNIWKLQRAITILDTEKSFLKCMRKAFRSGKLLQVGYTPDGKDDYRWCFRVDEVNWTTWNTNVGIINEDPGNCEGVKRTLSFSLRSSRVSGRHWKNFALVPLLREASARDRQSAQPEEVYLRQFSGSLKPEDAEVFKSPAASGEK

Row | SMILES | activity (TRPV1 [1]) | Improvement over 1 from the formula ((Kd RTX × 10^LogP RTX)/(Ki compound × 10^Log P compound)) (TRPV1 [2]) [fold] | human TRPV1 less sensitive (weaker binding) than rat/rodent TRPV1 (TRPV1 [3]) | specific binding at 0 °C over the time for assay workup (TRPV1 [4]; 0 °C, after nonradioactive 1 (50 nM)) | time by which specific binding was largely complete (TRPV1 [4]; 37 °C) [min] | time for almost full release of specifically bound ligand (TRPV1 [4]; 37 °C, after nonradioactive 1 (50 nM)) [min] | change of affinity by PMA and cyclosporin A treatment (TRPV1 [5])
1 | CC(C)(C)c1ccc2c(c1)CC[C@H]2NC(=O)Nc1cccc2cnccc12 [A-778317, 1-((R)-5-tert-butyl-indan-1-yl)3-isoquinolin-5-yl-urea] | antagonist | – | – | – | – | – | –
2 | C=C(C)[C@]12C[C@@H](C)[C@@]34O[C@](Cc5ccccc5)(O[C@@H]1[C@@H]3C=C(COC(=O)Cc1ccc(O)c(OC)c1)C[C@]1(O)C(=O)C(C)=C[C@@H]41)O2 [compound 1, resiniferatoxin] | agonist | 1 | approximately 20 fold | – | – | – | –
3 | CC1CCN(c2nc(C(F)(F)F)ccc2CNC(=O)Nc2cccc3c2OCC(=O)N3)CC1 [compound 12, 1-((2-(4-methylpiperidin-1-yl)-6-(trifluoromethyl)pyridin-3-yl)methyl)-3-(3-oxo-3,4-dihydro-2H-benzo[b][1,4]oxazin-8-yl)urea] | antagonist | 45.6 | – | – | – | – | –
4 | [3H]CC1([3H])CCN(c2nc(C(F)(F)F)ccc2CNC(=O)Nc2cccc3c2OCC(=O)N3)CC1 [compound 13, 1-((2-(4-(methyl-[^3H])piperidin-1-yl-4-[^3H])-6-(trifluoromethyl)pyridin-3-yl)methyl)-3-(3-oxo-3,4-dihydro-2H-benzo[b][1,4]oxazin-8-yl)urea] | – | – | – | stable | ≤ 5 | ≤ 2 | no appreciable change
